Screening results deposited in PubChem BioAssay by several laboratories.
This is a sample that favours compounds with a hit; in the whole collection about 2.3% have one here.
PAX8 reporter: PAX8 transcriptional activity inhibition. RMG-I TPO-luciferase reporter, SteadyGlo, 24 h. inhibition, % at 12.6 µM. 360,000 compounds, 1.2% hits. AID 652154;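 active means mean replicate inhibition at least 60% with every replicate also reaching 60%; inconclusive means only one of the two criteria is met; inactive means mean below 60% and not all replicates reaching 60%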;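 further: luciferase light reporting Pax8 driven TPO promoter activity; plate controls were median of neutral control wells for no effect and mitoxantrone controls for full effect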
Env fusion inh: HIV envelope-mediated fusion inhibition. inhibition, % at 12.3 µM. HeLa-JRFL Env/CEM21 cell fusion, luciferase. 360,000 compounds, 1.1% hits;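 active means mean replicate inhibition score of at least 50 and every replicate individually at or above 50; inconclusive means only one of the two criteria met; inactive means mean below 50 and not all replicates reaching 50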;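 further: 0% = plate neutral controls and 100% = maraviroc near 300 nM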
Arr AP2 block: blocks beta-arrestin peptide binding to AP2 adaptin. FITC-arrestin peptide / GST-AP2 beads, flow cytometry; AP2 beta2 appendage carries R879A mutation. inhibition, % at 10 µM. 340,000 compounds, 0.31% hits. AID 504490;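 active means inhibition above a set limit, near 3 SD of compounds lacking own fluorescence, cut at about 54% in these data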;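 further: plate controls were DMSO wells for no effect and 5 µM unlabelled arrestin peptide for full effect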
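Material – GST-tagged AP2 beta2-adaptin appendage (R879A) on 4 µm glutathione beads · Probe or stimulus – fluorescein-tagged arrestin peptide at 50 nM final · Timing – 12 min plus 1 h, RT · Detection – bead flow cytometry, FITC channel · Read-out basis – inhibition as reduced fluorescein signal on beads, percent · Medium – PBS plus Tween 20 (0.05%) and BSA (0.1%)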
PfHsp90 set2: inhibits growth of yeast expressing Plasmodium falciparum Hsp90 | S. cerevisiae expressing PfHsp90, BacTiter-Glo ATP, 48 h; yeast lacking PDR1 and PDR3 efflux regulators | inhibition, % at 9.4 µM | 310,000 compounds, 0.32% hits;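 active means every replicate shows inhibition above about 80%, whatever the replicate mean, limit read from the data; inconclusive means mean inhibition reaches the set limit but some replicate falls short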;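 further: 0% = DMSO neutral controls and 100% = 20 µM radicicol positive controls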
N-glyco inh: N-linked glycosylation inhibition; reporter increase, % at 12.5 µM; D54 ERlucT glycosylation luciferase reporter, 24 h; percent of 100 nM tunicamycin response; AID 588692; 360,000 compounds, 0.23% hits;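 active means mean luciferase reporter signal, scaled so untreated is 0 and the glycosylation-blocking control 100, at or above a set limit in every replicate; inconclusive means mean reaches the limit but not every replicate does; inactive means mean below the limit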;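 further: luciferase carries N-glycosylation sites so blocking glycosylation raises the light; 0% = median of neutral control wells and 100% = median of 100 nM tunicamycin wells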
Rtt109 Vps75: inhibitors of Candida albicans Rtt109/Vps75 histone acetyltransferase; Q5AAJ8; purified Rtt109/Vps75, ThioGlo CoA-SH fluorescence, 4 h; inhibition, % at 34.9 µM; 330,000 compounds, 0.16% hits;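 active means inhibition of at least 50% in every replicate; inconclusive means best replicate reaches 50% inhibition but some replicates fall short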
Target sequence (Q5AAJ8 whole entry, looked up): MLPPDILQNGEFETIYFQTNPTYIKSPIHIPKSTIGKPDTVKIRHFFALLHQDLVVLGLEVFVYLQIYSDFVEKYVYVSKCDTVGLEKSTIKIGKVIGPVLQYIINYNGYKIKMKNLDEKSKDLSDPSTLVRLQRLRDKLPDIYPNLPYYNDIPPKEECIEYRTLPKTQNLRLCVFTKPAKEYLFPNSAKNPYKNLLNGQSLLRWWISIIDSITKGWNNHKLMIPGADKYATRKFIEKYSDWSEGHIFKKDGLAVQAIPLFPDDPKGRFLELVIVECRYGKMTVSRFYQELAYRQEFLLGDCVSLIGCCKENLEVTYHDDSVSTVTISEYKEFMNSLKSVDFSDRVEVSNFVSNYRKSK
Starred values were filed as active, the others as inactive; ? = inconclusive; . = no result shown; ! = a repeat was not active; [ ] = remark or other dose.

SMILES	PAX8 reporter	Env fusion inh	Arr AP2 block	PfHsp90 set2	N-glyco inh	Rtt109 Vps75
C[C@H]1CN([C@@H](C)CO)C(=O)Cc2cc(NC(=O)Nc3ccc4c(c3)OCO4)ccc2O[C@@H]1CN(C)CC1CCCCC1	101*	13[16.7 µM]	.	.	.	.
CCC(=O)NCCCc1nc(-c2ccccc2)no1	-1	-30	14	-56	8	-3
O=C(Nc1ccc(F)cc1)N[C@H]1CC[C@@H](CC(=O)N2CCCCC2)O[C@H]1CO	-3	-5[16.7 µM]	.	.	.	.
CCN(CC)c1nc(Nc2ccccc2)nc(Oc2ccc(=O)[nH]n2)n1	.	91*	-1	.	-2	3
CN1C(=O)c2cc(NS(=O)(=O)c3ccc(Cl)cc3)ccc2OC[C@H]2O[C@@H](CC(=O)N3CCc4ccccc4C3)CC[C@@H]21	74*	6[16.7 µM]	.	.	.	.
O=S(=O)(c1ccc(F)cc1)N1CCC(n2cnc3ccccc32)CC1	2	-15	-1	-10	-4	3
Cc1ccccc1COC[C@H](CC(C)C)N1CCN(C(=O)c2cccc(C(F)(F)F)c2)CCC1=O	16	72*	7	1	-4	13
Cc1ccccc1OCC(=O)OCC(=O)NCc1ccccc1	-14	1	45	-3	1	-9
CCCC(=O)NC(c1cccc([N+](=O)[O-])c1)c1ccc2cccnc2c1O (centres undefined)	78*	92*	.	.	-10	.
Oc1ccc(C[C@H]2CNC(=S)N2CC2CCCN2C[C@H](Cc2ccc(O)cc2)N2C[C@H](Cc3ccc(O)cc3)N(CC3CCCCCC3)C2=S)cc1 (some centres undefined)	99*	44	6	-26	-5	3
Cc1cccc(S(=O)(=O)N2CC[C@@H]3[C@@H](CO)Nc4ccc(C#Cc5ccccc5F)cc4[C@@H]32)c1	10	.	.	.	.	.
CN(C(=O)OC(C)(C)C)c1ccc(-c2nc3ccccc3s2)cc1	92*	57*	30	11	-20	4
C#CCSc1nc2[nH]ncc2c(=O)[nH]1	5	4	14	-6	1	2
COc1ccc(-c2cn(CC[C@@H]3CC[C@H](NC(=O)Cc4ccccn4)[C@H](CO)O3)nn2)cc1	90*	5[16.7 µM]	.	.	.	.
CCC(=O)N1CC(=O)N2[C@H](CO)[C@H](c3ccc(C#CC4CCCCC4)cc3)[C@@H]2C1	-3	.	.	.	.	.
O=C(NC12CC3CC(CC(C3)C1)C2)N(Cc1ccccc1)Cc1ccncc1	-21	62*	-5	.	-3	-12
Cc1ccc(S(=O)(=O)Nc2ccc3c(c2)CC(=O)N([C@@H](C)CO)C[C@@H](C)[C@H](CN(C)C)O3)cc1	-7	.	.	.	.	.
CC(O)CNc1nc2ccccc2n1-c1ncnc2sc3c(c12)CCC3 (centres undefined)	.	60*	-15	-4	-2	31
C[C@@H]1CCCCO[C@@H](CN(C)CC2CCCCC2)[C@H](C)CN([C@H](C)CO)C(=O)c2cc(NC(=O)Nc3ccc(C(F)(F)F)cc3)ccc2O1	-24	23[16.7 µM]	.	.	.	.
Cc1ccccc1NC(=O)Nc1ccc2c(c1)C(=O)N(C)[C@@H]1CC[C@H](CC(=O)O)O[C@H]1CO2	2	-3[16.7 µM]	.	.	.	.
C[C@H](CO)N1C[C@H](C)[C@@H](CN(C)Cc2ccc(Cl)c(Cl)c2)Oc2c(NS(=O)(=O)c3cccs3)cccc2C1=O	-1	62*!	-4	18	-3	21
CCc1ccc2oc(C(=O)NCc3ccncc3)c(C)c2c1	.	62*	-8	.	-3	11
Cc1ccc2c(c1)C(=O)N1[C@H]3c4ccccc4OC[C@@H]3[C@H](c3ccccc3)[C@]1(C)C(=O)N2	.	.	-7	105*	31*	1
Cn1c(C=O)c(C#CC(C)(C)O)c2ccccc21	74*	40	6	7	1	0
CC(=O)Nc1nc(-c2ccccc2)c(-c2ccccc2)o1	-2	3	9	24	3	59*
SMILES	PAX8 reporter	Env fusion inh	Arr AP2 block	PfHsp90 set2	N-glyco inh	Rtt109 Vps75
CCOC(=O)N1CCC(NC(=O)c2ccc3c(c2)N=C(C)c2c(C)ccc(C)c2S3)CC1	96*	-228	39	-17	?	-2
COc1ccc(-c2cn(CC[C@@H]3CC[C@@H](NC(=O)Cc4ccccn4)[C@H](CO)O3)nn2)cc1	-28	-14[16.7 µM]	.	.	.	.
COc1ccc(-c2cnc3c(NC=O)cc(-c4cc(OC)c(OC)c(OC)c4)cn23)cc1OC	31	7	.	.	-2	.
O=S(=O)(Cc1ccccc1)N1CCCCN2[C@H](CO)[C@@H](c3ccc(-c4ccccc4)cc3)[C@@H]2C1	0	.	.	.	.	.
COc1cc2c3c(c1)C(C)CC(C)(C)N3C(=O)C2=O (centres undefined)	18	60*	-4	9	0	-4
COc1cccc(S(=O)(=O)N(C)C[C@H]2OCc3ccccc3-c3c(n(C)c4ccccc34)C(=O)N([C@@H](C)CO)C[C@H]2C)c1	86*	-104[16.7 µM]	.	.	.	.
C[C@H]1CN([C@@H](C)CO)C(=O)c2cccc(NC(=O)Nc3ccc(C(F)(F)F)cc3)c2O[C@H]1CN(C)Cc1ccc(C(F)(F)F)cc1	-2	-7[16.7 µM]	.	.	.	.
C[C@@H]1CN([C@@H](C)CO)C(=O)Cc2cc(NC(=O)c3ccncc3)ccc2O[C@H]1CN(C)Cc1ccccc1	7	25[16.7 µM]	.	.	.	.
C[C@@H]1CCCCO[C@@H](CN(C)Cc2ccc3c(c2)OCO3)[C@@H](C)CN([C@H](C)CO)C(=O)c2cc(NC(=O)Nc3cccc4ccccc34)ccc2O1	-5	11[16.7 µM]	.	.	.	.
O=C(COC(=O)c1ccc([N+](=O)[O-])o1)NCc1ccccc1	-6	-6	19	1	0	11
COc1ccc(NC(=O)Cc2ccc(Cl)c(Cl)c2)cn1	-7	-4	0	-26	1	.
